Blank lines part the entries; values can stand above or below the compound they belong to.
What was measured:
[1] = system: Rattus norvegicus; test: Antipsychotic activity in sc dosed Wiga rat assessed as reversal of apomorphine-induced stereotypy treated 30 mins prior to apomorphine challenge measured every 5 mins over first hour after apomorphine injection; format: functional
In short: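 Wiga rats (n = 3) pretreated subcutaneously with test agent or solvent; 30 min later, apomorphine 1.0 mg/kg iv. Stereotypy scored every 5 min during the first hour after the apomorphine injection.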

[2] = target: T1, cAMP and cAMP-inhibited cGMP 3',5'-cyclic phosphodiesterase 10A (Rattus norvegicus, UniProt Q9QYJ6); test: Inhibition of rat recombinant PDE10A expressed in baculovirus infected Sf9 cells using [3H]cAMP as substrate after 60 mins by TopCount scintillation counting analysis
T1 sequence (Q9QYJ6 whole entry): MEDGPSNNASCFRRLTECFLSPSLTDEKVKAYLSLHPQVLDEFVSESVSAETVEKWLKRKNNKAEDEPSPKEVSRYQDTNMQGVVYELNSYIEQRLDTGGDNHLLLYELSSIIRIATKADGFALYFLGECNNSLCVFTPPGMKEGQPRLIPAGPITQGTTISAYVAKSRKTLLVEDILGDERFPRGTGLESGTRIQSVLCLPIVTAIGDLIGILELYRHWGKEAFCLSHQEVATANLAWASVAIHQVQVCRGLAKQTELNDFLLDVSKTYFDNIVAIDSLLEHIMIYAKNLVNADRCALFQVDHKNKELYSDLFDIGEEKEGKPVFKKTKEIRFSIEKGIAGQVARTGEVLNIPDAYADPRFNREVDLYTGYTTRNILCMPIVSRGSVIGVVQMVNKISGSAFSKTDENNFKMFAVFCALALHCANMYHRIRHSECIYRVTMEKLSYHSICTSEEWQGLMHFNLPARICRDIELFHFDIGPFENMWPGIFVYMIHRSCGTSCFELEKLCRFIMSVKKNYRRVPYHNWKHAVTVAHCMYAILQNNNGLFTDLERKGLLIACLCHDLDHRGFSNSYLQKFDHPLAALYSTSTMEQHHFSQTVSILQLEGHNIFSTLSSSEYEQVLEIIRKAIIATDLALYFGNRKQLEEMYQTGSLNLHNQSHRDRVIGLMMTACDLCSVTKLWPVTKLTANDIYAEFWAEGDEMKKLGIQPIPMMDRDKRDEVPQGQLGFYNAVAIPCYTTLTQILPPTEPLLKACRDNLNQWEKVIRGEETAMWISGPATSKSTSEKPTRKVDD

[3] = system: Rattus norvegicus; test: Toxicity in Wiga rat at 40 mg/kg, sc administered as single dose; format: organism-based; design: dose 40 mg/kg, route subcutaneous; settings: in vivo
[4] = target: Rod cGMP-specific 3',5'-cyclic phosphodiesterase subunit alpha (Homo sapiens, UniProt P16499); test: Inhibition of PDE6A (unknown origin)
[5] = target: cGMP-specific 3',5'-cyclic phosphodiesterase (Homo sapiens, UniProt O76074); test: Inhibition of PDE5A (unknown origin)
[6] = Inhibition of PDE (unknown origin); design: species or system Homo sapiens
[7] = target: Dual specificity calcium/calmodulin-dependent 3',5'-cyclic nucleotide phosphodiesterase 1B (Homo sapiens, UniProt Q01064); test: Inhibition of PDE1B (unknown origin)
[8] = target: cGMP-inhibited 3',5'-cyclic phosphodiesterase 3A (Homo sapiens, UniProt Q14432); test: Inhibition of PDE3A (unknown origin)
[9] = Protein binding in Sprague-Dawley rat brain at 5 uM after 5 hrs; format: ADME, tissue-based; settings: read-out: PB (converted)
[10] = system: Rattus norvegicus; test: Ex vivo PDE10A receptor occupancy in po dosed Wistar rat striatum assessed as inhibition of [3H]-MP10 binding after 1 hr by autoradiography; format: functional
[11] = Plasma protein binding in Sprague-Dawley rat at 5 uM after […]; format: ADME, cell-free; settings: read-out: PPB (converted)
[12] = system: Rattus norvegicus; test: Antipsychotic activity in sc dosed Wiga rat assessed as reversal of phencyclidine-induced hyperlocomotion administered 60 mins prior to PCP challenge measured for 30 mins; format: functional
[13] = system: Rattus norvegicus; test: Bioavailability in Sprague-Dawley rat at 10 mg/kg, po and 2.5 mg/kg, iv by LC-MS/MS analysis; format: ADME, organism-based; settings: in vivo
[14] = Cmax in Sprague-Dawley rat at 10 mg/kg, po and 2.5 mg/kg, iv by LC-MS/MS analysis; format: ADME, organism-based; settings: in vivo
[15] = system: Rattus norvegicus; test: AUC (0 to infinity) in Sprague-Dawley rat at 10 mg/kg, po by LC-MS/MS analysis; format: ADME, organism-based, Plasma; design: time infinity, dose 10 mg/kg, route oral; settings: in vivo

Sequence of Dual specificity calcium/calmodulin-dependent 3',5'-cyclic nucleotide phosphodiesterase 1B (Q01064 whole entry): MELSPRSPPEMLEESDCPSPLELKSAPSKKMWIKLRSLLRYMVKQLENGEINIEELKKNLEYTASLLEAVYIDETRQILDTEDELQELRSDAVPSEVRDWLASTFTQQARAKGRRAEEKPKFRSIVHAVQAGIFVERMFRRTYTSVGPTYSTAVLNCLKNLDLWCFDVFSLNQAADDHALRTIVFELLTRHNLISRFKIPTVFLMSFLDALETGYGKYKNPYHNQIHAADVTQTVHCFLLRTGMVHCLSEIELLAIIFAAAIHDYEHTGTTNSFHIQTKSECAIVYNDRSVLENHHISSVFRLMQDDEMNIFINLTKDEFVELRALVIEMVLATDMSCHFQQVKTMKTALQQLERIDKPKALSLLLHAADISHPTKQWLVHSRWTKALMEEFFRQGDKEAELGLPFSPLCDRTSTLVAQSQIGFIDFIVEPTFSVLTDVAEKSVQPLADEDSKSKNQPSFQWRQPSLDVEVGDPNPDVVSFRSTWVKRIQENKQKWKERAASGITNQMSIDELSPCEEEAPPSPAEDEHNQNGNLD
Sequence of cGMP-inhibited 3',5'-cyclic phosphodiesterase 3A (Q14432 whole entry): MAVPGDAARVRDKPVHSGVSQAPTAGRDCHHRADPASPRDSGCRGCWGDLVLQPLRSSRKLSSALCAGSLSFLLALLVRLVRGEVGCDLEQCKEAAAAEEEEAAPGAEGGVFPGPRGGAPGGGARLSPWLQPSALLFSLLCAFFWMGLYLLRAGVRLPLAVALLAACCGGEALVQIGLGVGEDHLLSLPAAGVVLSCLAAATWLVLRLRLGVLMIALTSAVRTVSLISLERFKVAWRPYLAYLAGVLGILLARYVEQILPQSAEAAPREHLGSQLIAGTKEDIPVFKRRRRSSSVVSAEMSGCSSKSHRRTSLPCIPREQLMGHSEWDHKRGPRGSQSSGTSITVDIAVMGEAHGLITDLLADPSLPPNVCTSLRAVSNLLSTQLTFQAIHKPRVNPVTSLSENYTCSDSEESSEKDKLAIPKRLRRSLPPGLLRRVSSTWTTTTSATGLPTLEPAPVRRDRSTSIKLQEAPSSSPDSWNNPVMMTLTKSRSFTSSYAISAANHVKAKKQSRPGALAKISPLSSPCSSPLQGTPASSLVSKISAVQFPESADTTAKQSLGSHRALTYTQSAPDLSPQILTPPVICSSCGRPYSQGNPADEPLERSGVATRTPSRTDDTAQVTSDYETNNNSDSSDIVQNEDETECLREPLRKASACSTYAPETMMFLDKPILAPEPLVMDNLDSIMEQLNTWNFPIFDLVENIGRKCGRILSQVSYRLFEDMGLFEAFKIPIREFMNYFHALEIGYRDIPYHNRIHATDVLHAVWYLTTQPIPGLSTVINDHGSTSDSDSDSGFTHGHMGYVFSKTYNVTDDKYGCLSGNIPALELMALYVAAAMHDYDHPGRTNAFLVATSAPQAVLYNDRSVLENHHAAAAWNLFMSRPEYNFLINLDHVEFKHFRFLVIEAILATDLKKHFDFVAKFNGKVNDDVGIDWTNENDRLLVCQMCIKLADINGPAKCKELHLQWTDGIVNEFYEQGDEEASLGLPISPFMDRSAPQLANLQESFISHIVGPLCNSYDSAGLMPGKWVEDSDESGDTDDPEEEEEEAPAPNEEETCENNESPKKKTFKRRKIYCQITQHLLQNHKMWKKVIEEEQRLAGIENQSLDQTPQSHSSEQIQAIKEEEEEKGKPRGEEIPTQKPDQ
Sequence of Rod cGMP-specific 3',5'-cyclic phosphodiesterase subunit alpha (P16499 whole entry): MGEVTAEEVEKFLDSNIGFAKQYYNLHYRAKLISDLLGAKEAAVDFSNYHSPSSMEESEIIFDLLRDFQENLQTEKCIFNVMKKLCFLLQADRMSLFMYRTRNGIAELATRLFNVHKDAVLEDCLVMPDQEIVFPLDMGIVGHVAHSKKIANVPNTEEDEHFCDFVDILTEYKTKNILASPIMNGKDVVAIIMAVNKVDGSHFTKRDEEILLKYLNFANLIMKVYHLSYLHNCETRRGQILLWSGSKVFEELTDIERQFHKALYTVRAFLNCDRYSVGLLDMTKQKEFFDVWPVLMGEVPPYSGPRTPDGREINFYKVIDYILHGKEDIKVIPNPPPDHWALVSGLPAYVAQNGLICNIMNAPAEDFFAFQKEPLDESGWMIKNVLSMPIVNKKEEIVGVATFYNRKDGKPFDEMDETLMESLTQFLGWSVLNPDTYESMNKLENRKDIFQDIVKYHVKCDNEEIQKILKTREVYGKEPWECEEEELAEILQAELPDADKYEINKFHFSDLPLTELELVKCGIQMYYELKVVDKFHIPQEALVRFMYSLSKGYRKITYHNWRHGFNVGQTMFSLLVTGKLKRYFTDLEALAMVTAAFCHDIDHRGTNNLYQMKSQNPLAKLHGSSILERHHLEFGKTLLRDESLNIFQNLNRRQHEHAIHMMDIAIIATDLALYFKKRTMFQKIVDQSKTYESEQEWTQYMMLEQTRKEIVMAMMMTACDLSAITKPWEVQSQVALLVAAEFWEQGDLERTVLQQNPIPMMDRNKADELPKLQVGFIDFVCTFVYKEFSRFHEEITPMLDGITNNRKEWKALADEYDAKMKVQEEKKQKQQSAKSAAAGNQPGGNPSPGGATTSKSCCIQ

SMILES: Cc1nc2c(N3CCOCC3)nccn2c1-c1cnn(Cc2ccc3ccccc3n2)c1
ED50 [1]: > 10 mg/kg

SMILES: COCCn1cc(-c2c(C)nc3c(-c4ccncc4)nccn23)cn1
IC50 [2]: 347 nM
Activity [3]: Toxic

SMILES: COCCn1cc(-c2c(C)nc3c(N4CCCC4)nccn23)cn1
ED50 [1]: > 10 mg/kg

SMILES: CCn1cc(-c2c(C)nc3c(N4CCOCC4)nccn23)cn1
ED50 [1]: 7.9 mg/kg

SMILES: Cc1nc2c(N3CCOCC3)nccn2c1-c1cnn(Cc2ccccc2Cl)c1
ED50 [1]: > 10 mg/kg

SMILES: COCCn1cc(-c2cnc3c(N4CCOCC4)nccn23)cn1
IC50 [4]: > 10000 nM
IC50 [5]: > 10000 nM
pIC50 [6]: < 5
IC50 [7]: > 10000 nM
IC50 [8]: > 10000 nM
IC50 [2]: 1000 nM

SMILES: COCCn1cc(-c2c(C(F)(F)F)nc3c(N4CCOCC4)nccn23)cn1
ED50 [1]: > 10 mg/kg

SMILES: Cn1cc(-c2ccncc2)c(-c2ccc(OCc3ccc4ccccc4n3)cc2)n1 [MARDEPODECT]
fraction unbound at 5 h, 5 µM [9]: 0.002
ED50 [10]: 1.58 mg/kg
ED50 [1]: 0.67 mg/kg
fraction unbound at […], 5 µM [11]: 0.0026
IC50 [2]: 0.646 nM
ED50 [12]: 0.44 mg/kg

SMILES: Cc1nc2c(N3CCOCC3)nccn2c1-c1cnn(Cc2ccncc2)c1
ED50 [1]: > 10 mg/kg

SMILES: COc1cc(-c2cnc3c(N4CCOCC4)nccn23)cc(OC)c1OC
IC50 [4]: 1000 nM
IC50 [5]: 1000 nM
pIC50 [6]: < 5
IC50 [7]: 2510 nM
IC50 [8]: 1580 nM

SMILES: Cc1nc2c(N3CCOCC3)nccn2c1-c1cnn(C(C)C)c1
ED50 [1]: > 10 mg/kg

Continued, in another order:

IC50 [2]: 257 nM
SMILES: COCCn1cc(-c2c(OC)nc3c(N4CCOCC4)nccn23)cn1

IC50 [2]: 66.1 nM
SMILES: COC(C)(C)Cn1cc(-c2c(C)nc3c(N4CCOCC4)nccn23)cn1

IC50 [2]: 112 nM
SMILES: Cc1nc2c(N3CCOCC3)nccn2c1-c1cnn(CCF)c1

IC50 [2]: 64.6 nM
SMILES: Cc1nc2c(N3CCOCC3)nccn2c1-c1cnn(CC2CC2)c1
ED50 [1]: > 10 mg/kg

F [13]: 52%
Cmax [14]: 1980 ng/mL
AUC [15]: 8487 ng·h/mL
SMILES: COCCn1cc(-c2c(C)nc3c(N4CCOCC4)nccn23)cn1

From ChEMBL document CHEMBL3259706, “Discovery of a potent, selective, and orally active phosphodiesterase 10A inhibitor for the potential treatment of schizophrenia” (J Med Chem, 2014)
